Measurements reported in ChEMBL document CHEMBL1125784, “Geiparvarin analogues. 2. Synthesis and cytostatic activity of 5-(4-arylbutadienyl)-3(2H)-furanones and of N-substituted 3-(4-oxo-2-furanyl)-2-buten-2-yl carbamates” (J Med Chem, 1991).
In brackets after ≈: the same amount, converted by molar mass.

How the values were obtained:
Format in all cases: functional, cell-based
FM3A [1] = test: Inhibitory activity against proliferation of murine mammary carcinoma FM3A tumor cell line; conditions: Mus musculus
Method in brief: (§1)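 Molt/4F or FM3A cells were suspended in growth medium and plated at 5×10^4 cells/well with varying compound concentrations. They proliferated 72 h at 37 °C in a humidified, CO2-controlled atmosphere before Coulter-counter enumeration. IC50 is the concentration giving a 50% drop in viable cell count.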

L1210 [2] = test: Inhibitory activity against proliferation of murine leukemia L1210 tumor cell line; conditions: Mus musculus
Method in brief: (§2)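 L1210 cells in growth medium, seeded at 5×10^4 cells/well with a range of test compound concentrations, grown 48 h at 37 °C in humidified CO2-controlled air. Cells were counted in a Coulter counter. IC50 is the concentration reducing viable cell number by 50%.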

MT4 [3] = test: Inhibitory activity against proliferation of human T-lymphocyte MT-4 tumor cell line
Method in brief: (§3)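 MT-4 cells in growth medium, plated at 6.25×10^4 cells/well with serial compound concentrations. Incubation was 72 h at 37 °C, humidified and CO2-controlled, then cells were counted electronically (Coulter). IC50 is the concentration lowering viable cell number by 50%.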

MOLT-4F [4] = test: Inhibitory activity against proliferation of human T-lymphoblast Molt/4F tumor cell line; method in brief: as §1
FM3A [5] = test: Inhibitory activity against proliferation of murine (FM3A) tumor cell.; conditions: Mus musculus; method in brief: as §1
L1210 [6] = test: Inhibitory activity against proliferation of murine (L1210) tumor cell.; conditions: Mus musculus; method in brief: as §2
MT4 [7] = test: Inhibitory activity against proliferation of human(MT-4) tumor cell.; method in brief: as §3
MOLT-4F [8] = test: Inhibitory activity against proliferation of human(Molt/4F) tumor cell.; method in brief: as §1

SMILES | IC50 (L1210 [2]) | IC50 (MOLT-4F [4]) | IC50 (L1210 [6]) | IC50 (MOLT-4F [8]) | IC50 (FM3A [1]) | IC50 (MT4 [3]) | IC50 (FM3A [5]) | IC50 (MT4 [7])
C/C(=C\C=C\c1ccccc1)C1=CC(=O)C(C)(C)O1 | 14 µg/mL (≈ 55 µM) | 14 µg/mL (≈ 55 µM) | – | – | 15 µg/mL (≈ 59 µM) | 6.5 µg/mL (≈ 25.6 µM) | – | –
C/C(=C\C=C/C1CCCCC1)C1=CC(=O)C(C)(C)O1 | 23 µg/mL (≈ 88.3 µM) | 7.1 µg/mL (≈ 27.3 µM) | – | – | 10.8 µg/mL (≈ 41.5 µM) | 8.4 µg/mL (≈ 32.3 µM) | – | –
COc1ccc(/C=C/C=C(\C)C2=CC(=O)C(C)(C)O2)cc1 | 18 µg/mL (≈ 63.3 µM) | 10 µg/mL (≈ 35.2 µM) | – | – | 25 µg/mL (≈ 87.9 µM) | 5.7 µg/mL (≈ 20 µM) | – | –
CCCCCCCCNC(=O)OC/C=C(\C)C1=CC(=O)C(C)(C)O1 | – | – | 2 µg/mL (≈ 5.93 µM) | 1.7 µg/mL (≈ 5.04 µM) | – | – | 7.1 µg/mL (≈ 21 µM) | 1.3 µg/mL (≈ 3.85 µM)
C/C(=C\C=C\c1ccc2ccc(=O)oc2c1)C1=CC(=O)C(C)(C)O1 | – | – | 63 µg/mL (≈ 195 µM) | 13 µg/mL (≈ 40.3 µM) | – | – | > 100 µg/mL | 2.9 µg/mL (≈ 9 µM)
CCCCNC(=O)OC/C=C(\C)C1=CC(=O)C(C)(C)O1 | 2.6 µg/mL (≈ 9.24 µM) | 5.3 µg/mL (≈ 18.8 µM) | – | – | 7.7 µg/mL (≈ 27.4 µM) | 1.2 µg/mL (≈ 4.27 µM) | – | –
COc1cc2ccc(=O)oc2cc1OC/C=C(\C)C1=CC(=O)C(C)(C)O1 | – | – | 2 µg/mL (≈ 5.61 µM) | 2.9 µg/mL (≈ 8.14 µM) | – | – | 3.9 µg/mL (≈ 10.9 µM) | 0.6 µg/mL (≈ 1.68 µM)
C/C(=C\COC(=O)Nc1ccccc1)C1=CC(=O)C(C)(C)O1 | > 200 µg/mL | > 200 µg/mL | – | – | > 200 µg/mL | 103 µg/mL (≈ 342 µM) | – | –
C/C(=C\COC(=O)NCc1ccccc1)C1=CC(=O)C(C)(C)O1 | 4.7 µg/mL (≈ 14.9 µM) | 6 µg/mL (≈ 19 µM) | – | – | 8.1 µg/mL (≈ 25.7 µM) | 2 µg/mL (≈ 6.34 µM) | – | –

Second part, led by results:

IC50 (L1210 [2]) | IC50 (MOLT-4F [4]) | IC50 (L1210 [6]) | IC50 (MOLT-4F [8]) | SMILES | IC50 (FM3A [1]) | IC50 (MT4 [3]) | IC50 (FM3A [5]) | IC50 (MT4 [7])
4.1 µg/mL (≈ 14.6 µM) | 6.1 µg/mL (≈ 21.7 µM) | – | – | C/C(=C\COC(=O)NC(C)(C)C)C1=CC(=O)C(C)(C)O1 | 7.1 µg/mL (≈ 25.2 µM) | 2.1 µg/mL (≈ 7.46 µM) | – | –
3.7 µg/mL (≈ 12 µM) | 3.4 µg/mL (≈ 11.1 µM) | – | – | C/C(=C\COC(=O)NC1CCCCC1)C1=CC(=O)C(C)(C)O1 | 13 µg/mL (≈ 42.3 µM) | 2.4 µg/mL (≈ 7.81 µM) | – | –
4.9 µg/mL (≈ 18.3 µM) | 6.6 µg/mL (≈ 24.7 µM) | – | – | C/C(=C\COC(=O)NC(C)C)C1=CC(=O)C(C)(C)O1 | 7.2 µg/mL (≈ 26.9 µM) | 2.3 µg/mL (≈ 8.6 µM) | – | –
– | – | 5.1 µg/mL (≈ 17.7 µM) | 10.7 µg/mL (≈ 37.2 µM) | C/C(=C\COC(=O)NCCCl)C1=CC(=O)C(C)(C)O1 | – | – | 20.8 µg/mL (≈ 72.3 µM) | 6.4 µg/mL (≈ 22.2 µM)
6.2 µg/mL (≈ 23.4 µM) | 7.7 µg/mL (≈ 29 µM) | – | – | C=CCNC(=O)OC/C=C(\C)C1=CC(=O)C(C)(C)O1 | 7.6 µg/mL (≈ 28.6 µM) | 2.8 µg/mL (≈ 10.6 µM) | – | –
